ChEMBL document CHEMBL5532745, “Enzymatic Synthesis of Austroeupatol Esters with Enhanced Antiprotozoal Activity” (ACS Med Chem Lett, 2024)

How the values were obtained:
Leishmania infantum [1] = experiment: Antiprotozoal activity against Leishmania infantum MHOM/BR/2002/LPC-RPV promastigotes assessed as growth inhibition at 25 uM incubated for 5 days relative to control; assay type: functional; details: 120 h, time 5 day, read-out: GI
Trypanosoma cruzi [2] = experiment: Antiprotozoal activity against Trypanosoma cruzi epimastigotes assessed as growth inhibition at 25 uM incubated for 5 days relative to control; assay type: functional; details: 120 h, time 5 day, read-out: GI
Trypanosoma cruzi [3] = experiment: Antiprotozoal activity against Trypanosoma cruzi Tulahuen strain amastigotes expressing Escherichia coli beta-galactosidase cultured in Vero cells assessed as growth inhibition at 10 uM incubated for 5 days relative to control; assay type: functional; details: 120 h, time 5 day, read-out: GI
Outline: (§1)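 Vero cells infected with trypomastigotes carrying β-galactosidase; intracellular parasites exposed to compounds, growth inhibition read spectrophotometrically.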

Trypanosoma cruzi [4] = experiment: Antiprotozoal activity against Trypanosoma cruzi Tulahuen strain amastigotes expressing Escherichia coli beta-galactosidase cultured in Vero cells assessed as growth inhibition incubated for 5 days; assay type: functional, organism-based; details: 120 h; outline: as §1
[5] = Cytotoxicity against African green monkey Vero cells incubated for 48 hrs by MTT assay; assay type: toxicity, cell-based; details: chlorocebus sabaeus
Outline: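 Uninfected Vero cells exposed to compounds; viability read by MTT assay to estimate cytotoxicity for selectivity assessment.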

Leishmania infantum [6] = experiment: Antiprotozoal activity against Leishmania infantum MHOM/BR/2002/LPC-RPV promastigotes assessed as growth inhibition at 25 uM incubated for 5 days; assay type: functional, organism-based

IC50 (Trypanosoma cruzi [4]) [µM] | Compound | inhibition of growth at 25 µM (Leishmania infantum [1]) [%] | inhibition of growth at 25 µM (Trypanosoma cruzi [2]) [%] | inhibition of growth at 10 µM (Trypanosoma cruzi [3]) [%] | CC50 at 48 h [5] [µM] | IC50 (Leishmania infantum [6]) [µM]
– | C=C1CC[C@@H]2[C@H](COC(=O)CCCCCCCCCCC)[C@H](O)[C@H](O)C[C@@]2(C)[C@@H]1CCc1ccoc1 | 29.1 | 69.7 | 12.5 | – | –
> 15 | C=C1CC[C@@H]2[C@H](CO)[C@H](O)[C@H](O)C[C@@]2(C)[C@@H]1CCc1ccoc1 | 0 | 24.9 | 28 | 85.4 | –
– | C=C1CC[C@@H]2[C@H](COC(=O)CCCCCCCCCCC)[C@H](OC(=O)CCCCCCCCCCC)[C@H](O)C[C@@]2(C)[C@@H]1CCc1ccoc1 | 2.4 | 46.8 | 4.73 | – | –
– | C=C1CC[C@@H]2[C@H](COC(=O)CCCCCCCCCCCCCCC)[C@H](O)[C@H](O)C[C@@]2(C)[C@@H]1CCc1ccoc1 | 0 | 24.9 | 2.98 | – | –
2.26 | C=C1CC[C@@H]2[C@H](COC(=O)CCc3c[nH]c4ccccc34)[C@H](O)[C@H](O)C[C@@]2(C)[C@@H]1CCc1ccoc1 | 91.5 | 64.3 | 98.7 | < 10 | –
– | MEGLUMINE ANTIMONATE | – | – | – | – | 20
0.94 | O=C(Cn1ccnc1[N+](=O)[O-])NCc1ccccc1 [BENZNIDAZOLE] | – | – | – | > 384 | –
2.06 | C=C1CC[C@@H]2[C@H](COC(=O)CCCC[C@@H]3CCSS3)[C@H](O)[C@H](O)C[C@@]2(C)[C@@H]1CCc1ccoc1 | 47.7 | 58.5 | 95.2 | < 10 | –
– | C=C1CC[C@@H]2[C@H](COC(=O)CCCCCCC)[C@H](OC(=O)CCCCCCC)[C@H](O)C[C@@]2(C)[C@@H]1CCc1ccoc1 | 16.4 | 27.4 | 9.79 | – | –
– | C=C1CC[C@@H]2[C@H](COC(=O)CCCCCCCCCCCCCCC)[C@H](OC(=O)CCCCCCCCCCCCCCC)[C@H](O)C[C@@]2(C)[C@@H]1CCc1ccoc1 | 0 | 31.8 | 2.06 | – | –
8.5 | C=C1CC[C@@H]2[C@H](COC(=O)CCCC)[C@H](O)[C@H](O)C[C@@]2(C)[C@@H]1CCc1ccoc1 | 94.1 | 93.5 | 99.1 | 19.3 | –
– | C=C1CC[C@@H]2[C@H](COC(C)=O)[C@H](O)[C@H](O)C[C@@]2(C)[C@@H]1CCc1ccoc1 | 15.7 | 21.6 | 22.7 | – | –
7.03 | C=C1CC[C@@H]2[C@H](COC(=O)CCCCCCC)[C@H](O)[C@H](O)C[C@@]2(C)[C@@H]1CCc1ccoc1 | 57.1 | 99.5 | 100 | 18.1 | –
